Laboratory results published in PMC6404779 (Nature medicine, 2018).

Legend:
[1] = tested on: BRAF V600E monomers (SK-MEL-239); assay: p-ERK Western blot, 1 hr drug treatment; type: cell-based; conditions: p-ERK/total ERK by densitometry, calculated from the curves in Figure 1
How it was run: (§1)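 SK-MEL-239 and SK-MEL-239 C4 cells (DMEM, glutamine, antibiotics, 10% FBS) were exposed 1 hr to 0–30,000 nM test compound (0,10,30,100,300,1000,3000,10,000, 30,000 nM). Whole-cell lysates were Western blotted, and p-ERK/total ERK was quantified by densitometry and normalized to untreated cells. IC75 is the concentration giving 75% inhibition on the response curve; 4 independent repeats, mean±s.d.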

[2] = tested on: p61 BRAF V600E homodimers (SK-MEL-239 C4); assay: p-ERK Western blot, 1 hr drug treatment; type: cell-based
How it was run: as §1

BRAF/CRAF dimers = BRAF/CRAF dimers (Homo sapiens, UniProt P04049); assay: RAF dimer immunoprecipitation in 293H; type: cell-based
Sequence of BRAF/CRAF dimers (P04049 whole entry): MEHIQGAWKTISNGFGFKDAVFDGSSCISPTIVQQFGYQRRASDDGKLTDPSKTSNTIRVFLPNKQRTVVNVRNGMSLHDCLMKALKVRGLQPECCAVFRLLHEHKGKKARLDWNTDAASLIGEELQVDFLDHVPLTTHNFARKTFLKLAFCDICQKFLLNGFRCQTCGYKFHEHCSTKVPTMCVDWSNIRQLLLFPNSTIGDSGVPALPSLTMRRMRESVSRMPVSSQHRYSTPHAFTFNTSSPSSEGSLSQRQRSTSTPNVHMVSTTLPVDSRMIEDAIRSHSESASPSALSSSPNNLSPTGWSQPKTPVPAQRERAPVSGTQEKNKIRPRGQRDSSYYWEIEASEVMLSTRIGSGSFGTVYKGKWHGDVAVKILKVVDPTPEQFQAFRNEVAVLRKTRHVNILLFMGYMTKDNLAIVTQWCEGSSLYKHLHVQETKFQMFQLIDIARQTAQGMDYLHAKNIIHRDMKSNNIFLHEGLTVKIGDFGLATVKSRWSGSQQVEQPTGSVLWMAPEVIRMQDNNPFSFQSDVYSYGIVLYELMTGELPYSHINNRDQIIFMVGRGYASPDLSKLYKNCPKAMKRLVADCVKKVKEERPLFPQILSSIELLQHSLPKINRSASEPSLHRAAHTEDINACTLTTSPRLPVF
How it was run: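 293H cells with inducible NRAS Q61K co-expressed V5- and FLAG-tagged pairs: BRAF/BRAF, p61 BRAF/p61 BRAF, CRAF-V5/BRAF-FLAG, catC-V5/p61 BRAF-FLAG, CRAF/CRAF or catC/catC. Cells were exposed 1 hr to increasing test compound concentrations, and lysates were immunoprecipitated with anti-V5 agarose. Blots were probed with anti-V5/anti-FLAG. Pulled-down tagged proteins were quantified by densitometry, normalized to untreated cells and plotted as response curves; 3 independent repeats.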

[3] = target: RAS-independent BRAF dimers (p61 BRAF) (Homo sapiens, UniProt P15056); assay: RAF dimer immunoprecipitation in 293H; type: cell-based; conditions: read-out: IC50 for decrease of dimer levels, p61 BRAF; 1hr; IP/Western blot
How it was run: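 293H cells carried doxycycline-inducible NRAS Q61K introduced by retrovirus. They were transfected with Lipofectamine 2000 (DNA:reagent 1:3) to co-express V5- and FLAG-tagged full-length BRAF or p61 BRAF pairs. Cells were exposed to increasing test-compound doses for 1 hr, then lysed, and lysates were immunoprecipitated with anti-V5 agarose (1:200). Blots were probed with anti-V5 and anti-FLAG. Pulled-down FLAG and V5 proteins were quantified by densitometry and normalised to untreated cells.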

[4] = tested on: Class 2 BRAF mutant homodimers; assay: RAF dimer immunoprecipitation in 293H cells; type: cell-based; conditions: 1hr, increasing doses
BRAF V600E monomers = assay: ERK signaling in SKBR3 cells ectopically expressing RAF proteins; type: cell-based; conditions: 1hr
How it was run: (§2)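 SKBR3 cells (DMEM/F12 + 10% FBS) were transfected the day after seeding (Lipofectamine 2000, DNA:lipid 1:3) with plasmids for the indicated RAF proteins or empty pcDNA3. After 24 h, RAF-transfected cells got 1 uM lapatinib to suppress endogenous RAF activity; vector cells got DMSO. Test compound was then added at increasing doses for 1 hr. Protein expression and phosphorylation were read by Western blot; 3–4 independent repeats.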

[5] = tested on: activated CRAF homodimers; assay: as above; type: cell-based; conditions: 1hr
How it was run: as §2

BRAF knockout MEF cells = assay: p-MEK/p-ERK in RAF knockout MEF cells; type: cell-based, Mouse; conditions: 1hr
How it was run: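 Wild-type control MEFs and ARAF, BRAF or CRAF knockout MEFs (from a conditional RAF knockout line) were exposed 1 hr to increasing test compound concentrations. Western blot measured p-MEK, MEK, p-ERK and ERK. p-MEK/MEK and p-ERK/ERK were quantified by densitometry, normalized to untreated cells and plotted as response curves (mean±s.d.). Cellular experiments were repeated at least three times.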

[6] = tested on: RAF-null MEFs expressing ARAF; assay: ERK signaling in RAF-null MEFs expressing one RAF isoform; type: cell-based, Mouse; conditions: 1hr
How it was run: (§3)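 RAF-less MEFs came from Araflox/lox;Braflox/lox;Craflox/lox;RERT ert/ert MEFs. Doxycycline-inducible wild-type ARAF, BRAF or CRAF was transduced retrovirally without 4-OHT and selected with puromycin/hygromycin. Cells were then infected with Adeno-Cre (MOI 100) and cultured in 1 uM 4-OHT plus 50 ng/ml doxycycline. GFP-positive cells were sorted after 2 weeks. Loss of endogenous RAF and induced expression were confirmed by genomic PCR and Western blot.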

[7] = tested on: RAF-null MEFs expressing BRAF; assay: as above; type: cell-based, Mouse; conditions: 1hr
How it was run: as §3

[8] = tested on: RAF-null MEFs expressing CRAF; assay: as above; type: cell-based, Mouse; conditions: 1hr
How it was run: as §3

[9] = tested on: Class 2 BRAF mutants (SK-MEL-239 C4, SK-MEL-246, JVM-3, and 22RV1); assay: ERK signaling in a panel of cell lines, 1 hour; type: cell-based
[10] = tested on: WT RAF driven by either WT or mutant RAS (A549, SK-MEL-285, BEAS-2B and melanocytes); assay: ERK signaling in a panel of cell lines, 1 hour; type: cell-based
How it was run: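 Cells cultured as follows: SK-MEL-285 in RPMI with 10% FBS; BEAS-2B in BEBM medium; primary melanocytes in Dermal cell basal medium with melanocyte growth kit; A549 in DMEM with glutamine, antibiotics and 10% FBS. Pathway status read by Western blot for p-MEK1/2, p-ERK1/2, MEK1/2 and ERK1/2 (primary 1:1,000; HRP secondary 1:5,000). Cellular experiments repeated at least three times.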

[11] = PLX8394 concentration in tumor samples; type: in vivo, Mice; conditions: single dose of 50mg/kg (i.p.), A375 xenograft tumor tissue
How it was run: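 Melanoma xenograft tumours were collected at several time points after a single 50 mg/kg dose. Fresh tissue (50–150 mg) was snap-frozen in an ethanol–dry ice bath, homogenised and protein-precipitated. Samples were quantified by LC-MS/MS with an internal standard and a 15–50000 ng/mL calibration range. Standards were made by spiking untreated homogenate, and QC samples spanned the range.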

A375 Xenograft tumors = assay: ERK pathway inhibition in A375 xenograft tumors after a single dose; type: in vivo, Mice; conditions: single dose of 50mg/kg
[12] = tested on: A375 cells with overexpression of BRAF V600E; assay: A375 xenograft with doxycycline-induced BRAF V600E overexpression; type: in vivo, nude mice; conditions: vemurafenib 75mg/kg BID, PLX8394 50mg/kg BID
How it was run: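 A375 cells carrying a retroviral tet-regulated BRAF V600E or NRAS Q61K construct (kept in 50 ug/ml hygromycin and 0.2 ug/ml puromycin). 5 million cells were injected s.c. into nude mice fed doxycycline food. At 100 mm3, mice stayed on doxycycline food and received vehicle, reference RAF inhibitor 75 mg/kg BID or test compound 50 mg/kg BID. Tumour size was tracked (n=5; mean±s.d.; two-tailed unpaired t-test).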

[13] = tested on: BRAF K601E CRC PDX tumors; assay: Colorectal cancer PDX model; type: in vivo, NSG mice; conditions: vemurafenib 75mg/kg BID, PLX8394 50mg/kg BID

Question: For `O=C(c1c(F)ccc(NS(=O)(=O)N2CC[C@@H](F)C2)c1F)c1c[nH]c2ncc(-c3cnc(C4CC4)nc3)cc12` [PLX8394], which “IC75 of p-ERK in SK-MEL-239” value [1] is on record?
Answer: 39 nM

Question: And the “IC75 of p-ERK in SK-MEL-239 C4” value ([2]; 1 hr, p-ERK/total ERK by densitometry, calculated from the curves in Figure 1)?
Answer: 158 nM

Question: What about the “concentration that inhibits p61 dimers” value ([2]; SK-MEL-239 C4, 1 hr) of the same molecule?
Answer: 100~300 nM

Question: What about the IC50 (BRAF/CRAF dimers) of the same molecule?
Answer: 100 to 300 nM

Question: And the IC50 [3]?
Answer: 100 to 300 nM

Question: What about the “disruption of Class 2 BRAF mutant homodimers” value [4] of the same molecule?
Answer: disrupts

Question: What about the “doses required to inhibit BRAF V600E monomers” value (BRAF V600E monomers) of the same molecule?
Answer: 30 to 100 nM

Question: And the “effect on ERK signaling in cells with activated CRAF homodimers” value [5]?
Answer: activated ERK signaling

Question: What about the “effect on ERK signaling, BRAF knocked out” value (BRAF knockout MEF cells) of the same molecule?
Answer: induced ERK signaling

Question: What about the “effect on ERK signaling, cells expressing only ARAF” value [6] of the same molecule?
Answer: activated

Question: And the “effect on ERK signaling, cells expressing only BRAF” value [7]?
Answer: inhibited

Question: And the “effect on ERK signaling, cells expressing only CRAF” value [8]?
Answer: activated

Question: And the “concentrations inhibiting ERK signaling in cells expressing Class 2 BRAF mutants” value [9]?
Answer: 100 to 1000 nM

Question: What about the “effect on ERK signaling in cells with WT RAF” value [10] of the same molecule?
Answer: almost no effect on ERK signaling or caused slight activation

Question: And the “time of highest drug concentrations in melanoma xenografts” value [11]?
Answer: 7 h

Question: And the “time of maximum inhibition of signaling after dosing” value (A375 Xenograft tumors)?
Answer: 2 to 7 h

Question: What about the “time of return of signaling to baseline” value (A375 Xenograft tumors) of the same molecule?
Answer: ≤ 24 h

Question: What about the “response of ERK signaling and tumor growth, BRAF V600E amplified” value [12] of the same molecule?
Answer: sensitive

Question: And the “tumor growth response, single RAF inhibitor” value [13]?
Answer: partially inhibited
